Screens deposited in PubChem BioAssay by several laboratories.
ABCB1 inh = ABCB1 efflux pump inhibitors, primary screen, cell-based, multiplex, flow cytometry, ABCG2 counter-screen; inhibition, % at 6.6 µM; ATP-dependent translocase ABCB1 (Homo sapiens), P08183; CCRF-Adr cells, JC-1 efflux; 190,000 compounds, 0.067% hits; in the data active means inhibition above about 40%;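 further: 0% = vehicle and 100% = reference inhibitor; higher value means more JC-1 retained so stronger ABCB1 efflux block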
ABCG2 inh = ABCG2 efflux pump inhibitors, primary screen, multiplex with ABCB1, IgMXP3 cells, flow cytometry | Broad substrate specificity ATP-binding cassette transporter ABCG2 (Homo sapiens), Q9UNQ0 | JC-1 efflux | inhibition, % at 6.6 µM | 190,000 compounds, 0.1% hits | AID 1325, 2008;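 active means inhibition above 80%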;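 further: 0% = DMSO and 100% = nicardipine control wells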
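Assay system – ABCG2 IgMXP3 and barcoded ABCB1 CCRF-Adr cell mix · Input – 3 million cells/mL in well · Reagent – JC-1 fluorescent substrate · Compound – single test compound dose, 6.6 µM final · Timing – 10 min exposure at 25 °C with rotation, no wash · Detection – flow cytometry of retained JC-1 fluorescence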
PMI act = activators of human PMI, primary screen, biochemical, fluorescence intensity, near-Km mannose 6-phosphate; purified human PMI, coupled resazurin fluorescence, 20 min; active compounds read high; 1 = vehicle control, 0 substrate-free wells; AID 1214, 2008; activation factor at 20 µM; 190,000 compounds, 0.005% hits; Mannose-6-phosphate isomerase (Homo sapiens), P34949;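 active means activation factor of 2 or more at 20 µM, relative to plate controls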
Target sequence (P34949 whole entry, looked up): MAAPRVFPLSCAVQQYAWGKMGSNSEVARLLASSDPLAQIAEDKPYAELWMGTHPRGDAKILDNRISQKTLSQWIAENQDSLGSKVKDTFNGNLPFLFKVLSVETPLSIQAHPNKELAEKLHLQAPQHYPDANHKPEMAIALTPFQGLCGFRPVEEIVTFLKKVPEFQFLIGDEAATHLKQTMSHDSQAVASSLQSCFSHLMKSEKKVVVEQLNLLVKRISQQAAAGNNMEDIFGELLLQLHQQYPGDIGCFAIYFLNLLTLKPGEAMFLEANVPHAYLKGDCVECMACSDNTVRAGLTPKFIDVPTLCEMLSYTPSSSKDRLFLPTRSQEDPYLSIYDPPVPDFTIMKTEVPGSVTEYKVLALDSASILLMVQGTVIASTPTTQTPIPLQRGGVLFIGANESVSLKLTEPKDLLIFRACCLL
KCC2 mod = KCC2 cotransporter modulators, thallium flux, primary screen, cell-based, HEK293 KCC2, FluoZin-2 fluorescence, MLSMR. AID 1456, 2008. 190,000 compounds, 2.2% hits. Solute carrier family 12 member 5 (Homo sapiens), Q9H2X9. B-score of Tl+ flux slope (higher = more flux/activation; lower = inhibition) at 10 µM. KCC2 cells, thallium flux FluoZin-2 fluorescence;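 active means thallium flux slope and its plate-corrected score both differing from the plate sample mean at a set confidence after two filtering rounds, in either direction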;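 further: slope of fluorescence scaled to starting intensity during 10 to 20 s after thallium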
PMI act satM6P = human PMI activators, high substrate, primary screen, biochemical, fluorescence intensity, near-saturating mannose 6-phosphate | 190,000 compounds, 0.34% hits | activation factor at 20 µM | Mannose-6-phosphate isomerase (Homo sapiens), P34949 | AID 1216, 2008 | coupled PMI enzyme assay, resazurin fluorescence, 20 min; active compounds read high; 1 = untreated enzyme, 0 = substrate-free blank;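 active means activation factor of 2 or more at 20 µM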
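Test system: human PMI in coupled enzyme assay; Input: PMI at 15 ng/mL final; Medium: HEPES buffer, pH 7.4; Schedule: 20 min incubation at room temperature; Technique: resorufin fluorescence at Ex 544/Em 590 nm; Compound: 20 µM single dose; Probe or stimulus: Near-saturating mannose-6-phosphate, 1.0 mM.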
ROMK mod = ROMK potassium channel modulators, primary screen, cell-based, thallium flux, MLSMR library | 130,000 compounds, 2% hits | B-score at 10 µM | Tet-inducible ROMK, thallium flux fluorescence; actives lie on both sides | ATP-sensitive inward rectifier potassium channel 1 (Homo sapiens), P48048;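 active means signal ratio slope over the read window, or its plate-corrected B-score, at least 3 SD from the plate mean, either direction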;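 further: B-score of the F/F0 ratio slope over 7 to 12 s after thallium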
Target sequence (P48048 whole entry, looked up): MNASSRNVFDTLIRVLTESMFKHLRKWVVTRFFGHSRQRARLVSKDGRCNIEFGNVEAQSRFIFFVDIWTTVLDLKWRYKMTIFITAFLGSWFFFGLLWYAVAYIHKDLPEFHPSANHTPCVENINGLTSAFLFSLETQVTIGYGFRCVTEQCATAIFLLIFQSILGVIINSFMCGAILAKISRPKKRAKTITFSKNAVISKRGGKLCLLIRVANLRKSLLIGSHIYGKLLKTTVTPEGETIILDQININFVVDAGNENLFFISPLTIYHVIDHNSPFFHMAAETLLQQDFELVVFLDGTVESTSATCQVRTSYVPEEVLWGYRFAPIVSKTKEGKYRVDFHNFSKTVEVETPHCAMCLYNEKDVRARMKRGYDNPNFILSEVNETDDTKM
KCC2 secondary = KCC2 modulators in sodium-free buffer, confirmation, cell-based, HEK293 KCC2, thallium flux, secondary assay; 3,700 compounds, 15% hits; shares compounds with KCC2 mod; FluoZin2 fluorescence; active compounds read high; normalised thallium flux (F/F0 slope) at 10 µM;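 active means thallium flux slope above the same plate's solvent-only control mean plus 3 SD; inconclusive means the two replicate wells disagree; inactive means no significant difference from solvent-only control wells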
KCC2 bumet counter = thallium flux persisting under bumetanide in KCC2 cells, confirmation, counter-screen for KCC2 modulator project, cell-based, HEK293 KCC2, FluoZin2, secondary assay 3 | shares compounds with KCC2 mod | HEK293-KCC2 + bumetanide/ouabain; active compounds read high | normalized thallium flux at 10 µM | 3,700 compounds, 49% hits | AID 1714, 2009;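 active means thallium entry rate above the same plate's blocked-transporter control wells by more than 3 SD; inconclusive means the two repeat wells disagree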;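 further: raw slope of fluorescence over initial fluorescence between 10 and 20 s after thallium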
KCC2 secondary2 = KCC2 modulators without ouabain present, confirmation, cell-based, HEK293 KCC2, thallium flux, FluoZin2, secondary assay 2; normalized thallium flux at 10 µM; AID 1715, 2009; thallium flux FluoZin2 fluorescence; actives lie on both sides; F/F0 rise rate, 10–20 s post-thallium; 3,700 compounds, 23% hits; shares compounds with KCC2 mod;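 active means thallium flux slope more than 3 SD above or below the plate's solvent-only control mean, mostly below; inconclusive means the two repeat wells disagreed; inactive means no significant shift from solvent-only controls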;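 further: raw slope with 0.1% DMSO as baseline and bumetanide as block control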
HEK293 Tl flux = thallium flux modulation in parental HEK cells, confirmation, counter-screen for KCC2 modulator project, cell-based, counterscreen 1; shares compounds with KCC2 mod; 3,700 compounds, 46% hits; HEK293 parental cells, thallium flux FluoZin2, ouabain; baseline-ratio fluorescence slope, 10–20 s after thallium; thallium flux rate (normalised fluorescence) at 10 µM;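 active means thallium flux rate significantly above the same plate's solvent-only control wells, beyond their mean plus 3 SD; inconclusive means the two replicate wells gave conflicting results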
KCC2 retest ouab = KCC2 inhibitors and activators, ouabain retest, confirmation, HEK-KCC2 cells; shares compounds with KCC2 mod; HEK293-KCC2, thallium flux FluoZin2 fluorescence; bidirectional: low = inhibitor, high = activator; raw Tl+ flux slope (below DMSO = inhibition, above = activation) at 10 µM; 3,700 compounds, 48% hits;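 active means thallium flux slope beyond 3 SD from same-plate DMSO control mean in most replicates, usually higher, sometimes lower; inconclusive means repeat tests gave conflicting results; inactive means no significant difference from controls in most replicates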;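 further: slope of initial-normalized fluorescence between seconds 10 and 20 after thallium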
HEK293 Tl flux2 = native HEK Tl+ uptake effects, second counter-screen – HEK cells, counterscreen 2, counter-screen for KCC2 modulator project, confirmation. shares compounds with KCC2 mod. HEK293 parental, thallium flux FluoZin-2 fluorescence slope. thallium flux slope at 10 µM. 3,700 compounds, 33% hits;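 active means thallium flux slope above the same plate's solvent-control mean plus 3 SD in both duplicate wells; inconclusive means duplicate wells that disagreed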;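 further: run without ouabain in cells lacking the KCC2 cotransporter; slope of fluorescence scaled to its starting value between 10 and 20 s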
Starred values were filed as active, the others as inactive; ? = inconclusive; . = not tested or not shown. Shown are actives, neighbours in structure and some others; about 3.3% of the full set was active somewhere.

SMILES | ABCB1 inh | ABCG2 inh | PMI act | KCC2 mod | PMI act satM6P | ROMK mod | KCC2 secondary | KCC2 bumet counter | KCC2 secondary2 | HEK293 Tl flux | KCC2 retest ouab | HEK293 Tl flux2
COc1ccc(-n2ccnc2CN2CCCC(CO)(Cc3cccc(OC)c3)C2)cc1 (centres undefined) | 1.4 | 0.5 | 0.8 | -2.45 | 0.9 | -1.65 | . | . | . | . | . | .
O=C1CN(C(=O)COC(=O)/C=C/c2ccc(S(=O)(=O)N3CCOCC3)cc2)c2ccccc2N1 | 0.3 | 0.4 | 0.9 | -0.0376 | 0.8 | . | . | . | . | . | . | .
Cc1ccc(/C=N/n2c(-c3cccnc3)n[nH]c2=S)s1 | 0.1 | 0.8 | 1.2 | 0.632 | 1.2 | . | . | . | . | . | . | .
O=C(Nc1ccc(Cc2ccncc2)cc1)c1ccc(N2CCOCC2)c([N+](=O)[O-])c1 | 0.4 | 1.3 | 1 | -5.93* | 0.9 | -3.09 | 0.0089 | ? | ? | 0.00741 | 0.0157* | 0.0105
O=C(/C=C/c1ccc([N+](=O)[O-])cc1)c1cccs1 | . | . | . | -0.1 | . | . | . | . | . | . | . | .
C=CCn1c(SCC(=O)NC(=O)c2cccn2C)nc2ccccc2c1=O | 0.9 | 11.3 | 1 | -1.2 | 0.9 | . | . | . | . | . | . | .
CCOCCn1c(CN2CCN(CC)CC2)nc2c1c(=O)n(C)c(=O)n2C | -0.1 | -1.0 | 1.1 | 6.27* | 1 | -0.0162 | 0.00967 | 0.00703 | 0.0369 | 0.00768 | 0.0229 | 0.0112
O=C(NC(=S)N1CCOCC1)c1ccc([N+](=O)[O-])cc1 | -0.2 | 0.4 | 0.9 | 0 | 1 | 0 | . | . | . | . | . | .
CCC(C)(C)n1nnnc1C(c1cccnc1)N1CCN(c2cccc(C(F)(F)F)c2)CC1 (centres undefined) | 1.0 | 1.8 | 1 | -3.16* | 1 | . | 0.00677 | 0.00389* | 0.0314 | ? | 0.0183 | 0.00998
C/C(=N\NC(=S)NCc1ccccc1)c1ccco1 | -0.6 | 3.1 | 0.8 | 13* | 0.9 | 1.03 | 0.0119 | 0.0188* | 0.0379 | ? | 0.0288* | 0.0124
COc1ccccc1NC(=S)NC(=O)c1c(-c2ccccc2Cl)noc1C | 0.7 | 3.6 | 0.8 | 3.75* | 0.8 | 1 | 0.0118 | 0.0279* | 0.0364 | ? | 0.0296* | ?
c1ccc(COc2ccccc2CNc2nn[nH]n2)cc1 | -0.5 | -2.6 | 1 | -1.18 | 1 | . | . | . | . | . | . | .
Cc1ccccc1NC1=NC(=S)N(c2ccccc2)C12CCCCC2 | 0.3 | 1.2 | 1.1 | 56.6* | 1 | 0.974 | 0.025* | 0.162* | 0.043* | 0.0779* | 0.11* | 0.0223*
O=C(NC1(C(F)(F)F)N=C2SCCN2C1=O)c1cccnc1 (centres undefined) | 1.2 | 1.3 | 1.1 | 0.676 | 1.1 | 0.019 | . | . | . | . | . | .
CC(C)COC(=S)Nc1ccccc1 | 0.3 | 1.7 | 1 | 9.3* | 1 | . | 0.00562 | 0.0101* | 0.0311 | 0.0101* | ? | ?
C=CCN(CC=C)C(=S)NC(=O)c1ccc(OC)cc1 | 0.1 | 1.0 | 0.9 | 71.2* | 0.9 | 2.32 | 0.0527* | 0.119* | 0.0903* | 0.0986* | 0.0928* | 0.0955*
O=C(CC1C(=O)NCCN1Cc1c(F)cccc1Cl)NC1CCCC1 (centres undefined) | 0.1 | 1.3 | 0.9 | . | 0.9 | 0.0671 | . | . | . | . | . | .
Cc1cccc(NC(=S)NNC(=O)c2ccccc2OC(F)F)c1 | -1.6 | -1.6 | 1.1 | 13.3* | 1.1 | -0.0105 | 0.00913 | 0.0265* | 0.0303 | 0.0117* | ? | 0.0111*
CCN(CC)C(=O)C1CCCN(c2ccc([N+](=O)[O-])cc2/C=N/NC(=O)c2ccccc2)C1 (centres undefined) | 12.3 | 12.9 | 1 | -0.839 | 1.1 | 0.0266 | . | . | . | . | . | .
CCNC(=S)N=Nc1c(O)n(Cc2ccc(Cl)cc2)c2ccccc12 | 0.7 | 10.2 | 0.9 | 13.9* | 0.8 | 0.11 | 0.0116* | 0.0711* | 0.0296 | 0.0305* | 0.0406* | 0.0113*
CCN1CCCC1Cn1cnc2c([nH]c3cccc(Cl)c32)c1=O (centres undefined) | 0.3 | 2.5 | 0.9 | -0.145 | 1 | . | . | . | . | . | . | .
CC1(C(=O)NCc2ccc(Cl)c(Cl)c2)Oc2ccccc2NC1=O (centres undefined) | 1.3 | 3.9 | 0.9 | -2.06 | 1 | -1.51 | . | . | . | . | . | .
Cc1ccc2c(c1)c(-c1ccccc1)nc1nncn12 | 0.0 | 0.6 | 0.9 | -0.106 | 0.9 | . | . | . | . | . | . | .
CCCCC(=O)NC(=S)NNC(=O)CCc1ccccc1 | . | . | . | 6.86 | . | . | . | . | . | . | . | .
Fc1ccc(COc2ccc3ccccc3c2CNc2nn[nH]n2)cc1 | 0.0 | 0.0 | 1 | -4.58* | 0.9 | -0.087 | 0.00612 | 0.00465 | 0.0207* | ? | 0.00921* | ?
O=C(Nc1ccccc1Cl)c1ccc(Cl)cc1Cl | 1.0 | 17.6 | 0.9 | -0.367 | 1 | 1.37 | . | . | . | . | . | .
Fc1cccc(Cl)c1CSc1nnc(CNc2ccccc2)o1 | 0.5 | 1.9 | 0.8 | -3.5* | 0.9 | 0.0546 | 0.0146 | 0.00295 | 0.0265 | 0.00578* | 0.0137* | ?
